Screening results: PubChem, several laboratories
Rows were chosen to be rich in hits. Some 1.5% of all compounds tested hit in one or more screens of this group.
Rev-erbA mod: modulates human Rev-erb alpha binding to DNA; activity, % at 10 µM; actives 0.79% (n = 370,000); Rev-erbα–FITC-DNA binding, fluorescence polarization, 90 min;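 active = activity above about 14%, limit read from the data; passing the limit was not always enough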;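 note: 0% = DMSO wells with 35 nM protein and 100% = DMSO wells with 750 nM protein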
Target sequence (P20393 whole entry, looked up): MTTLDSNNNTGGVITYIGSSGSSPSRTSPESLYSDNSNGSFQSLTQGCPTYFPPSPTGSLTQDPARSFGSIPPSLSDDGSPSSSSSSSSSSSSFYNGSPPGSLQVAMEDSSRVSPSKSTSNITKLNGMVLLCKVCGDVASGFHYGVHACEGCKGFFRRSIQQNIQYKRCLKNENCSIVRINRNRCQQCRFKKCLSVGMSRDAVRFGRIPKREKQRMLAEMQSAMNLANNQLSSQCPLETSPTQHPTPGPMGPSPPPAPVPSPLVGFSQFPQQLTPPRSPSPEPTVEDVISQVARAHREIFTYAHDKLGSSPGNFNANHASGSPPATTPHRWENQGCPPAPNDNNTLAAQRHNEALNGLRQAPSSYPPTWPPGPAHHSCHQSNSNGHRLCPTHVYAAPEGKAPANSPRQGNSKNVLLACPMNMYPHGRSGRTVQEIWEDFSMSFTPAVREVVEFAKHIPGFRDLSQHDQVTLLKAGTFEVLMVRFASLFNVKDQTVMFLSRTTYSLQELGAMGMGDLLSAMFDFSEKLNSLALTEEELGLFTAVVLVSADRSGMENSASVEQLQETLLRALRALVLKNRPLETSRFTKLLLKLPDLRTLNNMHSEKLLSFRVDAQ
NR2E3 ag-1: NR2E3 (human) agonism; Q9Y5X4; actives 0.12% (n = 320,000); AID 2300; GST-NR2E3/biotin-RetCOR TR-FRET, 1536-well; inhibition of corepressor binding, % at 4.78 µM;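 active = percent inhibition above the cutoff of mean plus 3 SD of all tested compounds, set per screening campaign, cut at about 20% in these data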;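 note: 0% = DMSO wells and 100% = biotin wells as full block of FRET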
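system = GST-tagged NR2E3 plus biotinylated RetCOR corepressor | input = 1.35 nM GST-NR2E3 | also added = 7 nM biotin-RetCOR | schedule = 5 h incubation at 4 °C | measured by = TR-FRET with europium anti-GST and streptavidin-D2, 340 nm excitation | read-out = percent loss of FRET ratio relative to control wells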
NR2E3 ag-2: agonists of human NR2E3 nuclear receptor. Q9Y5X4. CHO-S Gal4-NCOR/VP16-NR2E3 two-hybrid, luciferase. inhibition of corepressor binding, % at 3.98 µM. actives 0.35% (n = 360,000);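 active = inhibition above the mean of all tested compounds plus 3 SD, cut at about 70% in these data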;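 note: 0% = DMSO with NR2E3 transfected cells and 100% = cells lacking NR2E3 construct; higher means lower luciferase signal from less NR2E3 corepressor binding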
PG9 Ab binder: binds the HIV-1 gp120 antibody PG9; TR-FRET gp120-PG9 antibody binding; inhibition, % at 6.7 µM; actives 0.43% (n = 360,000); in the data active = inhibition above about 8.5%
Rev-erbA confirm: Rev-erb alpha (human) modulation, hit confirmation; actives 61% (n = 3,000); activation, % at 25 µM; shares compounds with Rev-erbA mod; Rev-erb alpha FITC-DNA binding, fluorescence polarization, 90 min; AID 1259319;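 active = activation at or above a set limit, or at least 3 SD above the negative control mean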;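 note: 0% = 35 nM protein with DMSO and 100% = 750 nM protein high control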
RORg counter: counter-screen for Rev-erb alpha modulators: RORgamma DNA binding; shares compounds with Rev-erbA mod; purified RORgamma protein-FITC-DNA binding, fluorescence polarization; IC50, µM; actives 8% (n = 910);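 active = Compounds whose fitted half-maximal concentration for disrupting protein-DNA binding is below 10 micromolar; the record names Rev-erb in its text, so the target is in doubt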
Active calls of the source: *; i = inactive; x = not tested or not shown.

SMILES | Rev-erbA mod | NR2E3 ag-1 | NR2E3 ag-2 | PG9 Ab binder | Rev-erbA confirm | others
O=C(O)c1cc(-c2cccs2)nc2ccc(F)cc12 | -1.0 | 4.5 | -18.2 | 4.2 | x
COc1cccc(CN2CCC(Oc3ccc(C(=O)N4CCCCC4)cc3)CC2)c1O | 7.5 | -1.2 | -18.4 | -2.1 | x
CCOC(=O)/C(C#N)=C\c1ccc(OCC(=O)Nc2ccc(C)cc2C)c(OC)c1 | 27.6* | 2.9 | 2.5 | 2.3 | 20.9*
OC(c1ccccc1)(c1ccccc1)C1CCN(CCCNc2ccccc2Br)CC1 | 5.2 | x | x | x | x
COC(=O)[C@H]1C[C@@]2(n3ccc4ccccc43)c3ccccc3N(S(=O)(=O)c3ccccc3)[C@H]2N1C(=O)CNC1CCCCC1 | 3.7 | x | x | x | x
COc1ccc2c(c1)-c1c(ssc1=S)C(C)(C)N2C(=O)CSC1=NCCS1 | 21.2* | -2.1 | 9.9 | -0.5 | 30.4*
C=C(C)Cc1c(C)c(C#N)c2nc3ccccc3n2c1N1CCCCC1 | 24.8* | 1.8 | -16.8 | -1.4 | 4.2
CC(=O)c1sc(NC(=O)c2ccccc2F)nc1-c1ccccc1 | 17.0* | 8.7 | -110.9 | 1.8 | 11.0
Cc1cc(C)cc(C(=O)OCCCN(C)C2CN(Cc3cn(Cc4ccc([N+](=O)[O-])cc4)nn3)S(=O)(=O)C2)c1 (stereo not given) | 2.3 | x | x | x | x
O=C(Nc1ccccn1)c1c(O)c2cccc3c2n(c1=O)CCC3 | 32.4* | 0.9 | -19.3 | 0.7 | 7.0
O=C1CCC[C@H]2C[C@H](NCc3cccs3)CC[C@]23CCCN13 | -2.4 | x | x | x | x
Cc1cccc(N2CCN(C(=O)CCn3c(=S)[nH]c4cc5c(cc4c3=O)OCO5)CC2C)c1 (stereo not given) | 4.1 | -5.9 | 8.8 | -0.1 | x
Clc1cccc2sc(-c3nnc(-c4ccccc4)o3)c(Cl)c12 | 37.9* | 0.9 | -41.9 | 1.0 | 31.0*
Cc1ccc2cc(-c3noc(C4CCCCC4)n3)c(=O)[nH]c2c1 | 41.4* | 2.5 | 11.7 | 0.3 | 33.9* | RORg counter=>40
COC(=O)c1ccccc1NC(=O)COC(=O)c1ccccc1N=Nc1ccc(N(C)C)cc1 | 26.1* | -5.8 | -9.0 | -2.5 | 29.3*
COc1cccc(NC(=O)Cn2nnc(C(=O)NCCc3ccccc3)c2N)c1 | 19.8* | -1.3 | 15.7 | -2.5 | 5.3
COc1cc2c3nnc(-c4ccc(F)cc4)c-3cn(Cc3ccc(C)cc3)c2cc1OC | 16.8 | 1.6 | -3.5 | 0.8 | x
O=C(Nc1ccccc1)Nc1ncc([N+](=O)[O-])s1 | 22.6* | x | 36.5 | -2.1 | 11.3
O=C(NCCc1ccc(Cl)cc1)c1ccc2nccnc2c1 | 13.8* | -1.7 | -134.3 | -1.0 | 5.2
c1ccc(CNc2nc(NCCOc3ccccc3)c3sccc3n2)cc1 | -7.7 | x | 44.9 | -0.4 | x
CN1CCN(c2ccc3c(c2)Oc2ccccc2CN(Cc2cn(Cc4ccccc4C(F)(F)F)nn2)S3(=O)=O)CC1 | 1.5 | x | x | x | x
COc1ccc(C=Nn2c(-c3ccccc3F)n[nH]c2=S)cc1OCc1ccccc1 | 0.7 | x | x | x | x
CCOC(=O)c1c(NC(=S)Nc2ccc(OC)cc2)sc2c1CCC2 | 47.1* | 4.4 | -8.6 | -1.5 | 37.0* | RORg counter=>40
O=C(O)CSc1c2ccccc2cc2ccccc12 | 41.1* | -3.9 | -18.4 | -1.4 | 37.5* | RORg counter=>40
COc1ccc(C(=O)N[C@@H]2CC[C@@]34CCCN3C(=O)CCC[C@H]4[C@H]2C)cc1 | 1.0 | x | x | x | x
SMILES | Rev-erbA mod | NR2E3 ag-1 | NR2E3 ag-2 | PG9 Ab binder | Rev-erbA confirm | others
Cc1cc(Br)cn2c(Cc3cccc(Cl)c3)c(-c3cccc(Cl)c3)nc12 | 22.9* | x | -17.9 | 4.8 | 13.2*
COc1ccc(/C=C2/SC(=O)N(CC(=O)Nc3cc(C)on3)C2=O)cc1OC | 49.5* | -1.7 | -2.6 | -4.5 | 26.6*
Cc1ccccc1-c1nc2sc(C)c(C)c2c(=O)o1 | 18.0* | 1.0 | -5.3 | 1.7 | 0.1
O=C(NNc1c2ccccc2nc2ccccc12)c1cccc(O)c1 | 19.8* | -3.2 | -9.1 | -12.4 | 15.9
Clc1ccc(Nc2nc3ccccc3n3nnnc23)cc1 | 32.8* | -1.6 | -27.1 | -3.0 | 17.8*
O=C(NNc1c2ccccc2nc2ccccc12)c1ccc(O)cc1 | 9.4 | -10.4 | -63.1 | -17.2 | x
Cc1ccnc(NC(=O)c2cc(-c3ccc(Cl)s3)nc3ccccc23)c1 | 24.4* | -3.7 | -33.4 | -3.5 | -6.0
Cc1cc(C)c2nc(-c3ccccn3)cc(C(=O)NCc3ccc(S(N)(=O)=O)cc3)c2c1 | -4.8 | 1.9 | -10.2 | 1.9 | x
Cc1ccc(CNC(=O)c2[nH]c(C(F)(F)F)nc2-c2ccccc2)cc1 | 0.6 | x | 24.2 | -1.9 | x
S=c1[nH]c(-c2ccc(Br)cc2)cn1CCc1ccccc1 | 17.2* | 0.8 | -2.6 | 1.4 | 28.4*
Cc1sc2ncnc(N3CCC(C(=O)Nc4nc(-c5cccs5)cs4)CC3)c2c1C | 6.5 | 2.5 | -5.1 | 0.2 | x
NC(=O)c1ccc(O)c2ncccc12 | 0.1 | x | x | x | x
CCOc1ccc(-c2nnc3ccc(SCC(=O)Nc4nc5ccc(C)cc5s4)nn23)cc1 | 33.8* | 1.9 | -2.1 | 1.8 | 33.6* | RORg counter=>40
Cc1ccc(S(=O)(=O)N2CCN(C(=O)CNC(=O)c3sc4ccccc4c3Cl)CC2)cc1 | 22.6* | 2.4 | -2.8 | -0.3 | 5.1
CC1(Cc2ccccc2C#N)C(=O)Nc2ccc(-c3ccccc3)cc21 (stereo not given) | 35.6* | x | -12.4 | -1.1 | 51.0* | RORg counter=>40
Cc1ccccc1Cn1cc(S(=O)(=O)c2ccc(C(C)C)cc2)c(=O)c2cc3c(cc21)OCO3 | 40.3* | 3.8 | -25.9 | 0.1 | 21.3*
COc1cccc(OC)c1NC(=O)OCCN1CCCC12CCC(c1ccccc1)CC2 (stereo not given) | -8.1 | x | x | x | x
COc1cccc(OC)c1OCCCCc1c(C)n[nH]c1C | 2.6 | 0.7 | -2.0 | 0.0 | x
O=C(CCCC(=O)OCC(=O)c1cccs1)Nc1ccc(Oc2ccccc2)cc1 | 68.3* | 0.7 | -16.5 | -0.2 | 48.0* | RORg counter=>40
CCc1ccc2c(c1)NC(=O)C2(C)Cc1ccccc1C#N (stereo not given) | 2.2 | x | 9.7 | 0.7 | x
COC(=O)[C@@H]1CC(=O)O[C@H](C)C/C=C/C=C/[C@H](O)[C@H](C)C[C@H](CC=O)[C@H](OC2O[C@H](C)[C@@H](OC3C[C@@](C)(O)[C@@H](OC(=O)CC(C)C)[C@H](C)O3)[C@H](N(C)C)[C@H]2O)[C@H]1OC (stereo not given in full) | -2.8 | x | x | x | x
COC(=O)[C@@H](CC(C)C)CP(=O)(OC)[C@@H](C)NC(=O)OCc1ccccc1 (stereo not given in full) | 0.6 | x | x | x | x
Cc1cc(C)cc(OCCCN2CCC(C(O)(c3ccccc3)c3ccccc3)CC2)c1 | -0.3 | x | x | -0.5 | x
CC1CCCN(S(=O)(=O)c2ccc(C(=O)Nc3ccccc3-c3nc4ccccc4[nH]3)cc2)C1 (stereo not given) | 39.5* | 3.2 | 15.3 | 0.7 | 1.7
Cc1ccc(CNC(=O)c2nnn(CC(=O)Nc3cccc(C)c3C)c2N)cc1 | 27.2* | -1.6 | 17.6 | -0.7 | 22.1*
CCC(C)Sc1ccc([C@@H]2[C@H]3C(=O)N(CC)C(=O)[C@H]3[C@]3(C(=O)OC)CCCCN23)cc1 (stereo not given in full) | 15.7* | 1.0 | -23.5 | -0.1 | 8.0
Cc1ccc(C)c(C(=O)COc2ccc(C)nc2[N+](=O)[O-])c1 | x | 0.5 | -8.4 | -2.5 | x
